From ChEMBL document CHEMBL2046313, “Discovery and evaluation of a non-Zn chelating, selective matrix metalloproteinase 13 (MMP-13) inhibitor for potential intra-articular treatment of osteoarthritis” (J Med Chem, 2012) come the findings set out here.

Assay [1] deals with 72 kDa type IV collagenase (Homo sapiens, UniProt P08253). Description: Inhibition of human recombinant MMP2 using MCA-Pro-Leu-Gly-Leu-Dpa-Ala-Arg-NH2.AcOH as substrate preincubated for 10 mins measured by fluorescence analysis. A digest of the protocol:
(§1)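 Catalytic domains of recombinant human MMPs were assayed with fluorogenic OmniMMP substrate in 50 mM Tris-HCl pH 7.5, 150 mM NaCl, 5 mM CaCl₂, 0.05% Brij-35. Enzyme was 1–10 nM and substrate 4–10 μM, optimized per assay. Enzyme was preincubated 10 min with varying inhibitor concentrations, and IC50 was calculated from runs done at least in duplicate.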

Assay [2] has as its target Matrix metalloproteinase-9 (Homo sapiens, UniProt P14780). Description: Inhibition of human recombinant MMP9 using MCA-Pro-Leu-Gly-Leu-Dpa-Ala-Arg-NH2.AcOH as substrate preincubated for 10 mins measured by fluorescence analysis. The method in brief:
as §1

The target in assay [3] is T1, Interstitial collagenase (Homo sapiens, UniProt P03956).
T1 sequence (P03956 whole entry): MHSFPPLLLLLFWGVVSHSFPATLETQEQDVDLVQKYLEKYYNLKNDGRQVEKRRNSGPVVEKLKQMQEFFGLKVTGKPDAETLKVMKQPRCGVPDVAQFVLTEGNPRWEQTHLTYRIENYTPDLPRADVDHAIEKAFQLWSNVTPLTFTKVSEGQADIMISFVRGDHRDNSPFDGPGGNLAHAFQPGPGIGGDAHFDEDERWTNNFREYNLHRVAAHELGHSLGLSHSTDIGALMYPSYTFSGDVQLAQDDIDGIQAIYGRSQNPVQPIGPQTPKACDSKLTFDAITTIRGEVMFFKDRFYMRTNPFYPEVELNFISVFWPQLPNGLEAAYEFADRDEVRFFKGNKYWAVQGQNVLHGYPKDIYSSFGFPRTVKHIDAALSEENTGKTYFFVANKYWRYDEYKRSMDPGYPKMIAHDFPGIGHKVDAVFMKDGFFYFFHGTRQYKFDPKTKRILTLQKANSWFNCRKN
Description: Inhibition of human recombinant MMP1 using MCA-Pro-Leu-Gly-Leu-Dpa-Ala-Arg-NH2.AcOH as substrate preincubated for 10 mins measured by fluorescence analysis. A digest of the protocol:
as §1

In assay [4] the target is Stromelysin-1 (Homo sapiens, UniProt P08254). The assay can be described thus: Inhibition of human recombinant MMP3 using MCAArg-Pro-Lys-Pro-Val-Glu-Nva-Trp-Arg-Lys(DNP)-NH2 as substrate preincubated for 10 mins measured by fluorescence analysis. A digest of the protocol:
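Catalytic domain of recombinant human MMP-3 was assayed with NFF-3 fluorogenic substrate in 50 mM MES pH 6.0, 10 mM CaCl₂, 0.05% Brij-35. Enzyme was 1–10 nM and substrate 4–10 μM. Enzyme was preincubated 10 min with varying inhibitor concentrations, and IC50 came from at least duplicate runs.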

Assay [5] is filed under the species Rattus norvegicus. Description: Chondroprotective activity in Sprague-Dawley rat cartilage assessed as inhibition of MMP13-mediated C1,C2 release at 0.5 mg/joint, ia measured on day 14 by ELISA. In kind it is functional. A digest of the protocol:
(§2)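 Male Sprague-Dawley rats (175−200 g, three per group) received one IA injection of 50 μL PBS holding 10 mg/mL suspension (sonicated, vortexed) into right knee. They were killed at 1, 7, 14 or 21 days, and tibial cartilage was collected. Cartilage was then challenged with 10 μg/mL APMA-activated human MMP-13 for 24 h at 37 °C in Tris pH 7.5. The reaction was stopped with 10 mM EDTA, and released C1,2C was measured by ELISA. Vehicle cartilage incubated with or without MMP-13 defined 100% and 0%.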
(In general: ELISA stands for enzyme-linked immunosorbent assay.)

Assay [6] addresses Disintegrin and metalloproteinase domain-containing protein 17 (Homo sapiens, UniProt P78536). Description: Inhibition of human recombinant TACE using MCA-Pro-Leu-Ala-Gln-Ala-Val-Dpa-Arg-Ser-Ser-Ser-Arg-NH2 as substrate preincubated for 10 mins measured by fluorescence analysis. The method in brief:
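Recombinant human TACE was assayed with its fluorogenic peptide substrate in 25 mM Tris-HCl pH 9, 1.25 μM Zn(OAc)₂, 0.005% Brij-35. Enzyme was 1–10 nM and substrate 4–10 μM. Enzyme was preincubated 10 min with varying inhibitor concentrations, and IC50 came from at least duplicate runs.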

Assay [7] has as its target Collagenase 3 (Homo sapiens, UniProt P45452). The assay can be described thus: Inhibition of human recombinant MMP13 using MCA-Pro-Cha-Gly-Nva-His-Ala-Dpa-NH2 as substrate preincubated for 10 mins measured by fluorescence analysis. The method in brief:
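Catalytic domain of recombinant human MMP-13 was assayed with fluorogenic substrate in 50 mM Tris-HCl pH 7.5, 150 mM NaCl, 5 mM CaCl₂, 0.05% Brij-35. Enzyme was 1–10 nM and substrate 4–10 μM. It was preincubated 10 min with varying inhibitor concentrations, and IC50 came from at least duplicate runs.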

In assay [8] the target is Matrix metalloproteinase-14 (Homo sapiens, UniProt P50281). The assay can be described thus: Inhibition of human recombinant MMP14 using MCA-Pro-Leu-Gly-Leu-Dpa-Ala-Arg-NH2.AcOH as substrate preincubated for 10 mins measured by fluorescence analysis. A digest of the protocol:
as §1

In assay [9] the target is Macrophage metalloelastase (Homo sapiens, UniProt P39900). The assay can be described thus: Inhibition of human recombinant MMP12 using MCA-Pro-Leu-Gly-Leu-Dpa-Ala-Arg-NH2.AcOH as substrate preincubated for 10 mins measured by fluorescence analysis. The method in brief:
as §1

Assay [10] relates to Cartilage tissue. Description: Inhibition of collagen degradation in bovine articular cartilage assessed as inhibition of interlukein-1alpha/oncostatin M-induced C1,C2 release measured after 11 days by ELISA. The settings on record: Bos taurus, 264 h. It is filed as functional, tissue-based. The method in brief: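 Freshly isolated bovine articular cartilage pieces (~3 mm²) were stimulated with 5 ng/mL IL-1α plus 50 ng/mL OSM, with or without compound, for 11 days. Medium was refreshed twice weekly. Collagen degradation products in the conditioned medium were quantified by C1,2C ELISA.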

Assay [11] concerns the target Neutrophil collagenase (Homo sapiens, UniProt P22894). The assay can be described thus: Inhibition of human recombinant MMP8 using MCA-Pro-Leu-Gly-Leu-Dpa-Ala-Arg-NH2.AcOH as substrate preincubated for 10 mins measured by fluorescence analysis. A digest of the protocol: as §1
Assay [12] concerns the target T2, A disintegrin and metalloproteinase with thrombospondin motifs 4 (Homo sapiens, UniProt O75173).
T2 sequence (O75173 whole entry): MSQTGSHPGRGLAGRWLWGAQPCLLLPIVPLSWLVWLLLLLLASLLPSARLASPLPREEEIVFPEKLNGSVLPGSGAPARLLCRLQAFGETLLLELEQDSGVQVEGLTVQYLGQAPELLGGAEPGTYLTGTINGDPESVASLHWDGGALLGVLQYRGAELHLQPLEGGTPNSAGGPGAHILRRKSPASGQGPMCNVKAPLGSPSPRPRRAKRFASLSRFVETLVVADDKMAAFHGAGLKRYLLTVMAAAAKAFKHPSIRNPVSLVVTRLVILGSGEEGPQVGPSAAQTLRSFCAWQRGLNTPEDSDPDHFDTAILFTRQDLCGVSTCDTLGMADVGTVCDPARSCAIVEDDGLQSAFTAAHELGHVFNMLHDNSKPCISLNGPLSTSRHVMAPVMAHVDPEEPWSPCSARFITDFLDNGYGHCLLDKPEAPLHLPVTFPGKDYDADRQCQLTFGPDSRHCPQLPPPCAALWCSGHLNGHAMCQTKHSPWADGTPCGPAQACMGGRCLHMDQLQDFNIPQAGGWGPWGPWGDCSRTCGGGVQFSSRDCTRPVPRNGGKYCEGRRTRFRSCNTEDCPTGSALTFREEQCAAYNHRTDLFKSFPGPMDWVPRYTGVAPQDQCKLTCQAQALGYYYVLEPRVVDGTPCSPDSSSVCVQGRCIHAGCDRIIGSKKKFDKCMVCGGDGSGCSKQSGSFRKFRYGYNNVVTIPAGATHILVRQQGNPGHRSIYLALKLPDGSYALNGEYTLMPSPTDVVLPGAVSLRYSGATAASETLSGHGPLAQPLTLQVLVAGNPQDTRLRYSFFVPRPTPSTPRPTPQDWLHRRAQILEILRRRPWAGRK
The assay can be described thus: Inhibition of human recombinant aggrecanase 1 using aggrecan-IGD as substrate measured after 15 mins by ELISA. A digest of the protocol: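 Aggrecanase-1 was run in 50 mM Tris-HCl pH 7.5, 150 mM NaCl, 5 mM CaCl₂, 0.05% Brij-35, with 100 nM recombinant human aggrecan interglobular domain as substrate, for 15 min at 37 °C. The reaction was stopped with EDTA, and ARGSVIL neoepitopes were quantified by ELISA.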

Assay [13] is filed under the species Rattus norvegicus. Description: Chondroprotective activity in Sprague-Dawley rat cartilage assessed as inhibition of MMP13-mediated C1,C2 release at 0.5 mg/joint, ia measured after 24 hrs by ELISA. It is filed as functional. A digest of the protocol: as §2
Assay [14] addresses T3, Matrilysin (Homo sapiens, UniProt P09237).
T3 sequence (P09237 whole entry): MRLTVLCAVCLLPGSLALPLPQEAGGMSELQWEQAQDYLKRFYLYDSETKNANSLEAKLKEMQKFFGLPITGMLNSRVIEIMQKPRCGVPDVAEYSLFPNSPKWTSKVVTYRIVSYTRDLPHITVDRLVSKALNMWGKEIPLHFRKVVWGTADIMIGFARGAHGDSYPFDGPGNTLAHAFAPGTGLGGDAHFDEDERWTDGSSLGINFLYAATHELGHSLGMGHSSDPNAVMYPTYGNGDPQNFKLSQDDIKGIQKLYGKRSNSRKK
Description: Inhibition of human recombinant MMP7 using MCA-Pro-Leu-Gly-Leu-Dpa-Ala-Arg-NH2.AcOH as substrate preincubated for 10 mins measured by fluorescence analysis. The method in brief:
as §1

The species entered for assay [15] is Rattus norvegicus. Description: Chondroprotective activity in Sprague-Dawley rat cartilage assessed as inhibition of MMP13-mediated C1,C2 release at 0.5 mg/joint, ia measured on day 7 by ELISA. In kind it is functional. The method in brief:
as §2

Where only a bound is given, the exact number is not on record here.

Chain of Macrophage metalloelastase (P39900 whole entry): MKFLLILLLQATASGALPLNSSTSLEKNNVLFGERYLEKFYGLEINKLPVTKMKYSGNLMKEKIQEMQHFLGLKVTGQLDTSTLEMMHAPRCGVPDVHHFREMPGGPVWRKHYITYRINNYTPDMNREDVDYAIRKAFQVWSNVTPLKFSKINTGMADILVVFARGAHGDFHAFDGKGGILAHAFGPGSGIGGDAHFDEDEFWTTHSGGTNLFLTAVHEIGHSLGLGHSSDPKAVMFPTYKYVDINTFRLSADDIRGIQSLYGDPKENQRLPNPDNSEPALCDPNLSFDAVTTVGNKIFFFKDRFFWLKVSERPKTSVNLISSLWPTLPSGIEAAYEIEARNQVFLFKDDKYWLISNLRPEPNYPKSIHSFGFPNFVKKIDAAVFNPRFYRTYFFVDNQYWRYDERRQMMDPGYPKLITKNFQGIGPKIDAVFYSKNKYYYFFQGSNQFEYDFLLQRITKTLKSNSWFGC
Chain of Neutrophil collagenase (P22894 whole entry): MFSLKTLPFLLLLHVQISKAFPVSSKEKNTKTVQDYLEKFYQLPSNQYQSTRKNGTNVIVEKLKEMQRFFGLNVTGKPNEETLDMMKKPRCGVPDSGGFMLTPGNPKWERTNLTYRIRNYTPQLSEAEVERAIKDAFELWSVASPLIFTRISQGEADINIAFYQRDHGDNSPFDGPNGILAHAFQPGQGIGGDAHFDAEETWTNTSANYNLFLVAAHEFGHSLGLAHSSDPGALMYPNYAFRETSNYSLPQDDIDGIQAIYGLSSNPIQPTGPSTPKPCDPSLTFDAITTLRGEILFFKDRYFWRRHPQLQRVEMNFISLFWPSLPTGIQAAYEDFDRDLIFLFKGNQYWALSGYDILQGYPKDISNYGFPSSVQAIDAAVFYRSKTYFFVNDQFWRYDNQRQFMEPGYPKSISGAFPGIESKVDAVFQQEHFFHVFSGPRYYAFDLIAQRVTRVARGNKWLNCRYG
Chain of 72 kDa type IV collagenase (P08253 whole entry, the tested form may be a part): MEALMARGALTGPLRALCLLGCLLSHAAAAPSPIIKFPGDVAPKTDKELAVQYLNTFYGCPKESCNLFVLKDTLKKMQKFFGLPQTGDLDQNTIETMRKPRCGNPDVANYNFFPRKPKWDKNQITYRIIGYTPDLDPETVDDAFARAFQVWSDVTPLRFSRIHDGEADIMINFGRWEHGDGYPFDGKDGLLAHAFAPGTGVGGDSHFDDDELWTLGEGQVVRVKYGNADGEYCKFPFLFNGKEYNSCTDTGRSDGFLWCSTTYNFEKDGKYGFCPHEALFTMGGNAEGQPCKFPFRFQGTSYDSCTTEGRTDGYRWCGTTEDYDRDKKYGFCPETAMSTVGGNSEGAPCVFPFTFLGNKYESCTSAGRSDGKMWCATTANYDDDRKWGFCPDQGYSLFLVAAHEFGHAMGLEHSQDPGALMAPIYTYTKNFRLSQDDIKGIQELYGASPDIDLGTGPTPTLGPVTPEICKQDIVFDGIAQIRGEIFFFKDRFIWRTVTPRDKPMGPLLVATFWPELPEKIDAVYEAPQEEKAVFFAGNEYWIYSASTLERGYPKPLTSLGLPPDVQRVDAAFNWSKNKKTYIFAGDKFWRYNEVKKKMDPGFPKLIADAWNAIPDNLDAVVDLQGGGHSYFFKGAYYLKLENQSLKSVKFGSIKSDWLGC
Chain of Matrix metalloproteinase-9 (P14780 whole entry): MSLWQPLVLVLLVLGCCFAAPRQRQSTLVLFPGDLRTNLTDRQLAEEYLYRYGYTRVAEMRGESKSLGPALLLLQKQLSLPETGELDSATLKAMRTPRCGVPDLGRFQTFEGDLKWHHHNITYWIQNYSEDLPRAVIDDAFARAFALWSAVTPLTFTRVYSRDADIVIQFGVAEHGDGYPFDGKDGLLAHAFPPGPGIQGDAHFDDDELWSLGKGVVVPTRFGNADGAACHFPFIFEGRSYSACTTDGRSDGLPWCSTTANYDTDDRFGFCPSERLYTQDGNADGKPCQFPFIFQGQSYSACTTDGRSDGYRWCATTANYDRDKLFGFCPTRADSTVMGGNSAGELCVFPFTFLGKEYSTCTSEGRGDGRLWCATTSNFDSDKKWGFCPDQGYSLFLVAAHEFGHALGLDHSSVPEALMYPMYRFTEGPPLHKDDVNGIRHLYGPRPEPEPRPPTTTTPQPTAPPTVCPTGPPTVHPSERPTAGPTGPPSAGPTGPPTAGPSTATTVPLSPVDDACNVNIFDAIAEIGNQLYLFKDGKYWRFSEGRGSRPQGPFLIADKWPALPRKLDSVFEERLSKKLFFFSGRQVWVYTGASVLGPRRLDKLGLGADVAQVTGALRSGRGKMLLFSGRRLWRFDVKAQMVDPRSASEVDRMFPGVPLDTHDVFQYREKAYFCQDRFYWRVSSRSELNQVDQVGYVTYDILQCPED
Chain of Stromelysin-1 (P08254 whole entry, the tested form may be a part): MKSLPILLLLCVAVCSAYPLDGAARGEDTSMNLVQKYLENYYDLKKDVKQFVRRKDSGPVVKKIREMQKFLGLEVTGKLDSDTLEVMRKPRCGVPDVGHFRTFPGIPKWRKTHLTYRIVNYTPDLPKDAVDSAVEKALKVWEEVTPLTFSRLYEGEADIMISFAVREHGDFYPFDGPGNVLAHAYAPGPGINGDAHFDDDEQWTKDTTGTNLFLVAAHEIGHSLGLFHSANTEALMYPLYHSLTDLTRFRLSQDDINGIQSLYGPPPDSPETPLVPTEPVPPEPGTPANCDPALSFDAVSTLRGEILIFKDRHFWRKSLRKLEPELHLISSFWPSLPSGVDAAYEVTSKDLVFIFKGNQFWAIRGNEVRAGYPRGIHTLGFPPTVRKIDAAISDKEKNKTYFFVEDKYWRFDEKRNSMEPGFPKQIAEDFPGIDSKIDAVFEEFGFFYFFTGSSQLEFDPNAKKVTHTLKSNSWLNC
Chain of Disintegrin and metalloproteinase domain-containing protein 17 (P78536 whole entry, the tested form may be a part): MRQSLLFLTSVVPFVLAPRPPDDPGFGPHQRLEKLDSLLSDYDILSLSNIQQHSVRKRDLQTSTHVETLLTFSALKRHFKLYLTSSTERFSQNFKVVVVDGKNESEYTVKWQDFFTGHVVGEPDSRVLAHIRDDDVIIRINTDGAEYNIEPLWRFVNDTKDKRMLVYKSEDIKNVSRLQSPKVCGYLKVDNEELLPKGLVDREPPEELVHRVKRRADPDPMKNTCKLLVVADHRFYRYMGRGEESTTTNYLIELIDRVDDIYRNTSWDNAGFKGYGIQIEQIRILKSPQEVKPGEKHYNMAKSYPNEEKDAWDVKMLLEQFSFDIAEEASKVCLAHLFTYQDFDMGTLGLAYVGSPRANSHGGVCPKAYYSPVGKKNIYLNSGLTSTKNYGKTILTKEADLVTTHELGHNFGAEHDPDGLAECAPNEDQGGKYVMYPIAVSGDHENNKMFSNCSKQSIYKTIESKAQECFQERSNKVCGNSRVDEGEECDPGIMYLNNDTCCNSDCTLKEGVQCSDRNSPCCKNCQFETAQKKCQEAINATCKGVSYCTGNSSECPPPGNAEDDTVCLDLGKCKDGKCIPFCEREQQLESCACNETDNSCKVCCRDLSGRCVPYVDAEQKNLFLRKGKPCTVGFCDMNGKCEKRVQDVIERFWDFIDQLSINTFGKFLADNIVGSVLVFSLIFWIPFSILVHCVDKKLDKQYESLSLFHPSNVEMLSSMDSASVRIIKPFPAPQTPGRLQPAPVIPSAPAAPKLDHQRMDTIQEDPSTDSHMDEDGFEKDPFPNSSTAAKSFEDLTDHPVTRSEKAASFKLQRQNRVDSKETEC

By IC50 is commonly meant the concentration that gives 50% inhibition. Consider `Cc1c(C(=O)O)ccc2c1CC[C@@H]2NC(=O)c1cc(C(=O)NCc2ccc(F)c(C(F)(F)F)c2)nc2c(F)cnn12`, for which the IC50 was over 20 µM in assay [1]; over 20 µM in [2]; over 20 µM in [3]; 15 µM in assay [4]; over 20 µM in assay [6]; 0.0013 µM in assay [7]. Moreover, the IC50 in assay [8] is over 20 µM; in [9] it was over 20 µM; in assay [10], 0.005 µM; in assay [11], over 20 µM; in assay [12] it was 7 µM; in assay [14], over 20 µM. Moreover, the entries for the “inhibition (INH)” value in assay [5], in assay [13] and in [15] were 0%, 95% and 60%, respectively.
